Measurements published in publication PMC6558985 (Nature chemical biology, 2019).

Assays:
Hs-spastin-N386C = experiment: Steady-state ATPase activity, NADH-coupled assay, Hs-spastin N386C; assay type: biochemical, human; settings: 1 mM MgATP
Hs-FIGL1 = target: T1, Hs-FIGL1 (Homo sapiens, UniProt Q6PIW4); experiment: Steady-state ATPase activity, NADH-coupled assay, Hs-FIGL1; assay type: biochemical; settings: 10 µM, 0.5 mM MgATP, n = 3
T1 sequence (Q6PIW4 288-674): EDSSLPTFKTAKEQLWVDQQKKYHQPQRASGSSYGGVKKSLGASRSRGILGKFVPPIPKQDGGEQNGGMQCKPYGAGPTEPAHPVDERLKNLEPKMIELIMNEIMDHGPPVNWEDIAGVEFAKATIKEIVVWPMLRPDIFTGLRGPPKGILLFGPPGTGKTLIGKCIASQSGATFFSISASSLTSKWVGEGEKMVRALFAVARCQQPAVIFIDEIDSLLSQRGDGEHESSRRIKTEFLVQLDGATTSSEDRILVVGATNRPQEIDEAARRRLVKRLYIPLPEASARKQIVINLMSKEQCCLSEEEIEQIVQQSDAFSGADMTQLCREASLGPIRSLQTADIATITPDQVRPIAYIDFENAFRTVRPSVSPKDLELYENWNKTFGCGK
Procedure, shortened: (§1)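 Recombinant AAA protein constructs assayed by steady-state ATPase with NADH-coupled read-out at 0.5 mM MgATP, with test compound at 2 µM or 10 µM. Activity is reported as percent of steady-state ATPase activity, average ± s.d., n = 3.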

Mm-VCP = Mm-VCP (Mus musculus, UniProt Q01853, I206V); experiment: Steady-state ATPase activity, NADH-coupled assay, Mm-VCP; assay type: biochemical; settings: 10 µM, 0.5 mM MgATP, n = 3
Mm-VCP, sequence (Q01853 whole entry I206V): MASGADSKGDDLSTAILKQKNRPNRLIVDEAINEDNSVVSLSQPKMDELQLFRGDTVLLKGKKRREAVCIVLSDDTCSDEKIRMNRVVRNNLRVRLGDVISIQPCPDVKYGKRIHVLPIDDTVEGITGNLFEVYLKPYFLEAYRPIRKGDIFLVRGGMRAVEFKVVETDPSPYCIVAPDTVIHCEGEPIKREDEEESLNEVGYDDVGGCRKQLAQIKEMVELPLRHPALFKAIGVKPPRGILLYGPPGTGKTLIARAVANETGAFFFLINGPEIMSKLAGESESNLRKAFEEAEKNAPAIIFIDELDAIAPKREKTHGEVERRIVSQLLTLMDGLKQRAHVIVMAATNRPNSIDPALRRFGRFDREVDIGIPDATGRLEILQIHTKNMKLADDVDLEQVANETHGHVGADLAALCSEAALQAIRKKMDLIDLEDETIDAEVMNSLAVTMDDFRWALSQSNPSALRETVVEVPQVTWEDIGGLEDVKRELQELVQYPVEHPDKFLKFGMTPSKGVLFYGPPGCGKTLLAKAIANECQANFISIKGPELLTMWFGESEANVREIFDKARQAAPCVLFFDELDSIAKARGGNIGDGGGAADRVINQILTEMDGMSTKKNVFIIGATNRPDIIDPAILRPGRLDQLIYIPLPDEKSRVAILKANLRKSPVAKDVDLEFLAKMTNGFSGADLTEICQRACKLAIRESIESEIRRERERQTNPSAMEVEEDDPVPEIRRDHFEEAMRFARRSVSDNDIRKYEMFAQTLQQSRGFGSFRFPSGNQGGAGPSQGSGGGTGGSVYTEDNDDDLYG
Procedure, shortened: as §1

Xl-katanin = Xl-katanin (Xenopus laevis, UniProt Q9PUL2); experiment: Steady-state ATPase activity, NADH-coupled assay, Xl-katanin; assay type: biochemical, X. laevis; settings: 10 µM, 0.5 mM MgATP, n = 3
Xl-katanin, sequence (Q9PUL2 whole entry): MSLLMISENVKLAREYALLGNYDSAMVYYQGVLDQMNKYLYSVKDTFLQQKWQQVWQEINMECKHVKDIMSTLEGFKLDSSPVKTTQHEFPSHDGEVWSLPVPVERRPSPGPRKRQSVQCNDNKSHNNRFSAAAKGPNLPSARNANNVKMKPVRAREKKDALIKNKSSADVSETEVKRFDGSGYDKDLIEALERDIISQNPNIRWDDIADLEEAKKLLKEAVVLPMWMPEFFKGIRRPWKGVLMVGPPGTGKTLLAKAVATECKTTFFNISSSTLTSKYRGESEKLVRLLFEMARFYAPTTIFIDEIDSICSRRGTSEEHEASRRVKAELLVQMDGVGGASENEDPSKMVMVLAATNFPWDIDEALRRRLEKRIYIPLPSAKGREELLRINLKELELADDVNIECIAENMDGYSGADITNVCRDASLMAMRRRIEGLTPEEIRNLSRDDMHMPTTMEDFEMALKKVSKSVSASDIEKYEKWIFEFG
Procedure, shortened: as §1

Hs-PCH2 = target: T2, Hs-PCH2 (Homo sapiens, UniProt Q15645); experiment: Steady-state ATPase activity, NADH-coupled assay, Hs-PCH2; assay type: biochemical; settings: 10 µM, 0.5 mM MgATP, n = 3
T2 sequence (Q15645 1-432): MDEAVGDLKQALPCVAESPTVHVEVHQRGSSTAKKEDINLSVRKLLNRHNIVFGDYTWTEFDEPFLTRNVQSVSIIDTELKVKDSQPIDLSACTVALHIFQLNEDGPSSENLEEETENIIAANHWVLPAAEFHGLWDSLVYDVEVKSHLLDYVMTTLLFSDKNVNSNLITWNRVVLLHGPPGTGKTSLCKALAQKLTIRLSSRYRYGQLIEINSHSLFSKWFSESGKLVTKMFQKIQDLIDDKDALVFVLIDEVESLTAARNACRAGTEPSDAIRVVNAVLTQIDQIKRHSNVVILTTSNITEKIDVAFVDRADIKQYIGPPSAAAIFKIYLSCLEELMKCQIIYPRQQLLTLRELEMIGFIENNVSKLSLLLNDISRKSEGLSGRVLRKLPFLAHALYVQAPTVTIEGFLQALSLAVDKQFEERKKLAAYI
Procedure, shortened: as §1

human VPS4B = target: T3, human VPS4B (Homo sapiens, UniProt O75351); experiment: Steady-state ATPase activity, NADH-coupled assay, VPS4B; assay type: biochemical; settings: 1 mM MgATP, n = 3
T3 sequence (O75351 1-444): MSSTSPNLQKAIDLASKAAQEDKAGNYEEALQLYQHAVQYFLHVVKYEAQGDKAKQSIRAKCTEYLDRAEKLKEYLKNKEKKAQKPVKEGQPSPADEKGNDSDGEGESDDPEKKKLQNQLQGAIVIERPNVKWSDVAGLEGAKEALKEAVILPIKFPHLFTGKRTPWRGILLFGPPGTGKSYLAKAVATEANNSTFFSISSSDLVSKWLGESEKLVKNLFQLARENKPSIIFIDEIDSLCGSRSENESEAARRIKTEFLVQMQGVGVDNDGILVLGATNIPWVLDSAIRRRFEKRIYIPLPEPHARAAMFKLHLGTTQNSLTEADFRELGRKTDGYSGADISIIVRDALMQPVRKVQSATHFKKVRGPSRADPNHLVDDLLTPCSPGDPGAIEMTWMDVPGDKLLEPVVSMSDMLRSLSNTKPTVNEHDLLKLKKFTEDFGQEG

HeLa-WT cells [1] = experiment: Intercellular bridge analysis; assay type: cell-based, human; settings: 10 µM, 4.5 hours
Procedure, shortened: (§2)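 Fixed HeLa Flp-In T-Rex lines expressing GFP-tagged spastin M87e4, either wildtype or N386C. Cells were exposed to 0.1% DMSO or 10 µM test compound for 4.5 h, then stained for acetylated tubulin to mark intercellular bridges and imaged by immunofluorescence. Read-out is the percent of cells with a bridge: >2500 cells per condition, average ± s.d., n = 3.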

HeLa-N386C cells [2] = experiment: Intercellular bridge analysis; assay type: cell-based, human; settings: 10 µM, 4.5 hours, average ± s.d., n = 3
Procedure, shortened: as §2

HeLa-WT cells [3] = experiment: CellTiter-Glo cell viability assay; assay type: cell-based, human; settings: 10 µM, 48 h
HeLa-WT cells [4] = experiment: Microtubule organization; assay type: cell-based, human; settings: 10 µM, 4 hours
HeLa-N386C cells [5] = experiment: Live-cell imaging of GFP-spastin puncta in anaphase, HeLa-N386C; assay type: cell-based, human; settings: 10 µM for 1 hour, 20 min after cleavage furrow ingression

potency on Hs-spastin-N386C relative to wildtype (less potent) (Hs-spastin-N386C): > 100 fold
inhibition of Hs-FIGL1 ATPase activity (Hs-FIGL1): did not appreciably inhibit
inhibition of Mm-VCP ATPase activity (Mm-VCP): did not appreciably inhibit
inhibition of Xl-katanin ATPase activity (Xl-katanin): did not appreciably inhibit
inhibition of Hs-PCH2 ATPase activity (Hs-PCH2): did not appreciably inhibit
inhibition of ATPase activity of recombinant human VPS4 (human VPS4B): did not inhibit ATPase activity
SMILES: CC(C)[C@@H]1CN(c2nc(Nc3cc(C(C)(C)C)[nH]n3)c3cc[nH]c3n2)CCN1 [spastazoline, (R)-N-(5-(tert-butyl)-1H-pyrazol-3-yl)-2-(3-isopropylpiperazin-1-yl)-7H-pyrrolo[2,3-d]pyrimidin-4-amine]
increase in number of cells with intercellular bridges compared to DMSO control, HeLa-WT (HeLa-WT cells [1]): ~ 2 fold
percent of cells with an intercellular bridge, HeLa-WT (HeLa-WT cells [1]; average ± s.d., n = 3): 25.2 ± 1.4%
percent of cells with an intercellular bridge, HeLa-N386C (HeLa-N386C cells [2]): 13.6 ± 1.4%
viability of HeLa cells (HeLa-WT cells [3]): did not impact the viability
organization of microtubules (HeLa-WT cells [4]): did not result in overt changes in the organization of microtubules
increase in GFP-spastin dots in HeLa-N386C with respect to wildtype (HeLa-N386C cells [5]): 1.6 fold
number of GFP-spastin dots, HeLa-N386C (HeLa-N386C cells [5]; average ± s.e.m.): 8 ± 3
